Tests used:
[1] = system: RAW264.7; assay: Antiinflammatory activity in mouse RAW264.7 cells assessed as inhibition of LPS-induced nitric oxide production at 40 uM by griess assay relative to control; assay type: functional
Summary of the method: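 LPS-stimulated RAW 264.7 mouse macrophages; nitric oxide production measured; single-concentration screen of inhibition relative to control. Dexamethasone as positive control.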

[2] = system: RAW264.7; assay: Antiinflammatory activity in mouse RAW264.7 cells assessed as inhibition of LPS-induced nitric oxide production by griess assay; assay type: functional, cell-based
Summary of the method: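 RAW 264.7 mouse macrophages induced with LPS; NO production measured over five test concentrations to derive IC50; means ± SD, n = 3; dexamethasone positive control.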

[3] = Cytotoxicity against mouse RAW264.7 cells assessed as survival rate at 200 uM measured in absence of LPS by MTT assay relative to control; assay type: cell-based; details: read-out: Survival
Summary of the method: (§1)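 RAW 264.7 mouse macrophages treated with compound at 200 μM, with or without 1 μg/mL LPS. Viability read by MTT and expressed as survival rate (%). Values are means ± SD, n = 3.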

[4] = Cytotoxicity against mouse RAW264.7 cells assessed as survival rate at 200 uM measured in presence of LPS by MTT assay relative to control; assay type: cell-based; details: read-out: Survival; summary of the method: as §1
[5] = system: RAW264.7; assay: Cytotoxicity against mouse RAW264.7 cells at 200 uM measured in absence of LPS by MTT assay; assay type: cell-based; details: raw264.7, 200 µM
Summary of the method: (§2)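 MTT viability of RAW 264.7 mouse macrophages exposed to compound at 200 μM, with or without 1 μg/mL LPS; reported as cell survival rate (%).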

[6] = system: RAW264.7; assay: Cytotoxicity against mouse RAW264.7 cells at 200 uM measured in presence of LPS by MTT assay; assay type: cell-based; details: raw264.7, 200 µM; summary of the method: as §2

| Structure (SMILES) | inhibition at 40 µM [1] | IC50 [2] | viability at 200 µM [3] | viability at 200 µM [4] | Activity [5] | Activity [6] |
| --- | --- | --- | --- | --- | --- | --- |
| CC1(C)[C@@H](O)[C@H](O)[C@H]2[C@](C)(O)[C@@H]3CC[C@@H]4[C@@H](O)[C@@]3(C[C@@H](O)[C@@]21O)C[C@@]4(C)O | > 50% | 8 µM | 97% | 90.4% | – | – |
| CC1(C)[C@H]2O[C@H]2[C@H]2[C@](C)(O)[C@@H]3CC[C@@H]4[C@@H](O)[C@@]3(C[C@@H](O)[C@@]21O)C[C@@]4(C)O | > 50% | 7 µM | 96.5% | 98.4% | – | – |
| C=C1[C@@H]2[C@@H](O)[C@H](O)C(C)(C)[C@@]2(O)[C@H](O)C[C@]23C[C@@](C)(O)[C@H](CC[C@@H]12)[C@H]3O | > 50% | 8.1 µM | 98.1% | 97.5% | – | – |
| C=C1[C@@H]2[C@@H]3O[C@@H]3C(C)(C)[C@@]2(O)[C@H](O)C[C@]23C[C@@](C)(O)[C@H](CC[C@@H]12)[C@H]3O | > 50% | 35.4 µM | 90.3% | 92% | – | – |
| CO[C@H]1[C@H](O)C(C)(C)[C@@]2(O)[C@H](OC(C)=O)C[C@]34C[C@@](C)(O)[C@H](CC[C@H]3[C@@](C)(O)[C@H]12)[C@H]4O | > 50% | 4.6 µM | 98.3% | 97.3% | – | – |
| CC(=O)O[C@@H]1[C@H]2CC[C@H]3[C@@](C)(O)[C@@H]4[C@@H]5O[C@@H]5C(C)(C)[C@@]4(O)[C@H](O)C[C@@]13C[C@@]2(C)O | – | > 40 µM | – | – | Non-Toxic | Non-Toxic |
| CC(=O)O[C@@H]1C[C@]23C[C@@](C)(OC(C)=O)[C@H](CC[C@H]2[C@@](C)(O)[C@@H]2[C@@H]4O[C@@H]4C(C)(C)[C@@]12O)[C@H]3O | > 50% | 10.1 µM | 98.9% | 99.7% | – | – |
| C=C1[C@@H]2[C@@H](OC)[C@H](O)C(C)(C)[C@@]2(O)[C@H](O)C[C@]23C[C@@](C)(O)[C@H](CC[C@@H]12)[C@H]3O | – | > 40 µM | – | – | Non-Toxic | Non-Toxic |
| CO[C@@H]1[C@H]2C(C)=C3CC[C@@H]4[C@@H](O)[C@@]3(C[C@@H](OC(C)=O)[C@]2(O)C(C)(C)[C@H]1O)C[C@@]4(C)O | – | > 40 µM | – | – | Non-Toxic | Non-Toxic |
| C=C1[C@@H]2[C@@H](O)[C@H](O)C(C)(C)[C@@]2(O)[C@H](OC(C)=O)C[C@]23C=C(C)[C@H](CC[C@@H]12)[C@H]3O | – | > 40 µM | – | – | Non-Toxic | Non-Toxic |
| CO[C@H]1[C@H](O)C(C)(C)[C@@]2(O)[C@H](O)C[C@]34C[C@@](C)(O)[C@H](CC[C@H]3[C@@](C)(O)[C@H]12)[C@H]4O | – | > 40 µM | – | – | Non-Toxic | Non-Toxic |
| CC(=O)O[C@@H]1C[C@]23C[C@@](C)(O)[C@H](CC[C@H]2[C@@](C)(O)[C@@H]2[C@@H]4O[C@@H]4C(C)(C)[C@@]12O)[C@H]3O | > 50% | 2.8 µM | 101% | 93.6% | – | – |
| CC(=O)O[C@@H]1C[C@]23C[C@@](C)(O)[C@H](CC[C@H]2[C@@](C)(O)[C@@H]2C[C@H](O)C(C)(C)[C@@]12O)[C@H]3O | – | > 40 µM | – | – | Non-Toxic | Non-Toxic |
| CO[C@H]1[C@H](O)C(C)(C)[C@@]2(O)[C@H](OC(C)=O)C[C@]34C[C@@](C)(O)[C@H](CC[C@H]3[C@@](C)(O)[C@H]12)[C@H]4O[C@H]1[C@H](O)C(C)(C)[C@@]2(O)[C@H](OC(C)=O)C[C@]34C[C@@](C)(O)[C@H](CC[C@H]3[C@@](C)(O)[C@H]12)[C@H]4O | – | > 40 µM | – | – | Non-Toxic | Non-Toxic |
| CO[C@@H]1[C@H]2[C@@H](C)[C@]34CC[C@H]5C(C)=C[C@]3(C[C@@H](OC(C)=O)[C@]2(O4)C(C)(C)[C@H]1O)[C@@H]5O | – | > 40 µM | – | – | Non-Toxic | Non-Toxic |
| CC(=O)O[C@@H]1C[C@]23C[C@@](C)(O)[C@H](CC[C@H]2[C@@](C)(O)[C@@H]2[C@@H](O)[C@H](O)C(C)(C)[C@@]12O)[C@H]3O | > 50% | 9.3 µM | 98.8% | 99.8% | – | – |
| CC(=O)O[C@@H]1[C@H]2CC[C@H]3[C@@](C)(O)[C@@H]4[C@@H](O)[C@H](O)C(C)(C)[C@@]4(O)[C@H](OC(C)=O)C[C@@]13C[C@@]2(C)O | > 50% | 10.3 µM | 97.4% | 93.9% | – | – |
| C=C1[C@@H]2[C@@H](OC)[C@H](O)C(C)(C)[C@@]2(O)[C@H](OC(C)=O)C[C@]23C[C@@](C)(O)[C@H](CC[C@@H]12)[C@H]3O | – | > 40 µM | – | – | Non-Toxic | Non-Toxic |
| C=C1[C@@H]2[C@@H](O)[C@H](O)C(C)(C)[C@@]2(O)[C@H](OC(C)=O)C[C@]23C[C@@](C)(O)[C@H](CC[C@@H]12)[C@H]3O | – | > 40 µM | – | – | Non-Toxic | Non-Toxic |
| CC(=O)O[C@@H]1C[C@]23C=C(C)[C@H](CC[C@H]2[C@@](C)(O)[C@@H]2[C@@H]4O[C@@H]4C(C)(C)[C@@]12O)[C@H]3O | – | > 40 µM | – | – | Non-Toxic | Non-Toxic |
| CO[C@H]1[C@H](O)C(C)(C)[C@@]2(O)[C@H](OC(C)=O)C[C@]34C[C@@](C)(O)[C@H](CC[C@H]3[C@@](C)(O)[C@H]12)[C@H]4OC(C)=O | – | > 40 µM | – | – | Non-Toxic | Non-Toxic |
| C=C1C[C@@]23C[C@@H](O)[C@@]4(O)C([C@@H]5O[C@@H]5C4(C)C)[C@](C)(O)[C@@H]2CC[C@@H]1[C@H]3O (some centres not stated) | – | > 40 µM | – | – | Non-Toxic | Non-Toxic |
| C=C1[C@@H]2CC[C@@H]3C[C@@]2(C[C@@H](O)[C@@]2(O)[C@H]1C[C@H](O)[C@]2(C)CO)C[C@@]3(C)O | – | > 40 µM | – | – | Non-Toxic | Non-Toxic |
| C=C1[C@@H]2CC[C@@H]3C[C@@]2(C[C@@H](OC(C)=O)[C@@]2(O)[C@H]1C[C@H](O)C2(C)C)C[C@@]3(C)O | – | > 40 µM | – | – | Non-Toxic | Non-Toxic |
| C=C1C[C@@]23C[C@@H](OC(C)=O)[C@@]4(O)[C@@H]([C@@H](O)[C@H](O)C4(C)C)[C@](C)(O)[C@@H]2CC[C@@H]1[C@H]3O | – | > 40 µM | – | – | Non-Toxic | Non-Toxic |
| CC(=O)O[C@@H]1C[C@@]23C[C@]4(C)O[C@@H](C[C@@H]4[C@H]2O)[C@H]3[C@@](C)(O)C2[C@@H]3O[C@@H]3C(C)(C)[C@]21O (some centres not stated) | – | > 40 µM | – | – | Non-Toxic | Non-Toxic |
| C=C1[C@@H]2CC[C@@H]3C[C@@]2(C[C@@H](O)[C@@]2(O)[C@H]1C[C@H](O)C2(C)C)C[C@@]3(C)O | > 50% | 3.5 µM | 96.4% | 93.8% | – | – |
| C=C1[C@@H]2CC[C@@H]3[C@@H](O)[C@@]2(C[C@@H](O)[C@@]2(O)[C@H]1C[C@H](O)C2(C)C)C[C@@]3(C)O | – | > 40 µM | – | – | Non-Toxic | Non-Toxic |
| C[C@@H]1C[C@H]2[C@@H]3CCC4=CC(=O)C=C[C@]4(C)[C@@]3(F)[C@@H](O)C[C@]2(C)[C@@]1(O)C(=O)CO [DEXAMETHASONE] | – | 0.8 µM | 97.7% | 97.1% | – | – |

— ChEMBL document CHEMBL4130603, “Anti-inflammatory Grayanane Diterpenoids from the Leaves of Rhododendron molle” (J Nat Prod, 2018)
